ChEMBL document CHEMBL5712084, “Interactome Rewiring Following Pharmacological Targeting of BET Bromodomains” (Mol Cell, 2019)
Activity calls are given as the source filed them. The calls are words filed in the database; no cut-off is given here.

Columns and labels:
[1] = biological target: Bromodomain-containing protein 3 (Homo sapiens) (UniProt Q15059); test: Inhibition of BRD3 in human U2OS cells assessed as displacement of BRD3 from rDNA IGS region toward the transcribed regions at 500 nM; assay type: cell-based
Sequence of Bromodomain-containing protein 3 (Homo sapiens) (Q15059 2-726 limits assumed): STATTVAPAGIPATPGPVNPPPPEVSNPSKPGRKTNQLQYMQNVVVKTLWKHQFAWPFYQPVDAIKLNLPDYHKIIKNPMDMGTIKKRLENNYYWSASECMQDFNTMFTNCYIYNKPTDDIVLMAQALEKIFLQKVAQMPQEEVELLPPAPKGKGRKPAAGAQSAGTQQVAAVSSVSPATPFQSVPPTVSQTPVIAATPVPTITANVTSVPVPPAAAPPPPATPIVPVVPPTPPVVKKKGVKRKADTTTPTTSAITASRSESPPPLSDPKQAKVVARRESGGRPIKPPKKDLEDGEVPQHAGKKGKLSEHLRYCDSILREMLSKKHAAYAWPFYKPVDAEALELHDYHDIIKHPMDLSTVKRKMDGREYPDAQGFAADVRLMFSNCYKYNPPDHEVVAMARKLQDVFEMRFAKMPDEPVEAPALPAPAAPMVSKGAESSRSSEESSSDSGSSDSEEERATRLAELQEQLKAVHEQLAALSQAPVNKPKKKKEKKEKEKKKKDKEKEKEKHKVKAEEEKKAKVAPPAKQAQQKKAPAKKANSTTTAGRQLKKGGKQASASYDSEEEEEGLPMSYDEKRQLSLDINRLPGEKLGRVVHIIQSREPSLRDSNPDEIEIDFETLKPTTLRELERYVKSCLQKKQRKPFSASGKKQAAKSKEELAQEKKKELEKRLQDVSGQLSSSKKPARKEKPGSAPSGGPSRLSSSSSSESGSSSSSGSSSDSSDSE

[2] = biological target: T1, Bromodomain and extra-terminal motif (BET) (Homo sapiens) (UniProt P25440+O60885+Q58F21+Q15059); conditions: Flp-In-T-REx-293, dose 500.0 nM, time 10-240 min
[3] = biological target: T1, Bromodomain and extra-terminal motif (BET) (Homo sapiens); conditions: Flp-In-T-REx-293, dose 500.0 nM, time 1.0 hrs
[4] = test system: Bromodomain-containing protein 2 (Homo sapiens), P25440 [UNDEFINED MUTATION]; conditions: U2OS, dose 500.0 nM
Sequence of Bromodomain-containing protein 2 (Homo sapiens), P25440 [UNDEFINED MUTATION] (P25440 whole entry, looked up, change not shown): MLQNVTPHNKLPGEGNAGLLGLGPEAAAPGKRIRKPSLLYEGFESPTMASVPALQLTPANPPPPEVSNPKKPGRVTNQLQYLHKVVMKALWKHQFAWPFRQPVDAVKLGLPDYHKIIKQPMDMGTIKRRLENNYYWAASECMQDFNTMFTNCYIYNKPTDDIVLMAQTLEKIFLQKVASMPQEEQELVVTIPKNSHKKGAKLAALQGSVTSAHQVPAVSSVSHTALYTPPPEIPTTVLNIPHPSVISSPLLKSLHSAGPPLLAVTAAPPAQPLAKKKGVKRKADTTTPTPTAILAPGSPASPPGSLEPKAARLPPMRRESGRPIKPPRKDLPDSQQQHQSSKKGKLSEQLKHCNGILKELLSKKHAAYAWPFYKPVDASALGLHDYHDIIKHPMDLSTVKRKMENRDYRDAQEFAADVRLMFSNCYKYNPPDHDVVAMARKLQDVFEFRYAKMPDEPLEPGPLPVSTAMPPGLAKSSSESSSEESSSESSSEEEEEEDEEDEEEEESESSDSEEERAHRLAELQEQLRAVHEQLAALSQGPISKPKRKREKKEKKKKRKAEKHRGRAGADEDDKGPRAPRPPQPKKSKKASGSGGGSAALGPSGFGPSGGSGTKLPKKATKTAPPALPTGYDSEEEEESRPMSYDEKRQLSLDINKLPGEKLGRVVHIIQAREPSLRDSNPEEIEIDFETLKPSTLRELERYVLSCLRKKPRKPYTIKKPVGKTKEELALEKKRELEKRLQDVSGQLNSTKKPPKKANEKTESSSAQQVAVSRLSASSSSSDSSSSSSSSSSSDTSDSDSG

[5] = biological target: T1, Bromodomain and extra-terminal motif (BET) (Homo sapiens); conditions: Flp-In-T-REx-293, dose 500.0 nM, time 10-240 min; remark: listed apart in the source
[6] = biological target: Bromodomain-containing protein 2 (Homo sapiens) (UniProt P25440); conditions: U2OS, dose 500.0 nM, time 20.0 sec
Sequence of Bromodomain-containing protein 2 (Homo sapiens) (P25440 whole entry, looked up): as the sequence (P25440 whole entry, looked up, change not shown) above

U2OS [7] = test: Inhibition of BRD1:2 mutant bromodomain in human U2OS cells assessed as foci formation of BRD2 mutant in to foci at 500 nM by live cell imaging; assay type: cell-based
Method in brief: (§1)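 Flp-In T-REx U-2 OS cells were grown in DMEM with GlutaMAX and 10% heat-inactivated FBS plus penicillin-streptomycin at 37°C and 10% CO2. eGFP-tagged constructs were expressed from a tetracycline-inducible pcDNA5-FRT-TO vector. Nuclear and nucleolar localisation and foci were followed by live-cell imaging.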

[8] = biological target: T1, Bromodomain and extra-terminal motif (BET) (Homo sapiens); conditions: Flp-In-T-REx-293, dose 500.0 nM
U2OS [9] = test: Effect on localization of the nucleolar proteins (PARP1, POLR1E, and TCOF1) in human U2OS cells at 500 nM; assay type: functional, cell-based; method in brief: as §1
[10] = biological target: T1, Bromodomain and extra-terminal motif (BET) (Homo sapiens); conditions: Flp-In-T-REx-293, dose 500.0 nM, time 10-240 min; remark: listed apart in the source
[11] = test system: Bromodomain-containing protein 3 (Homo sapiens), Q15059 [UNDEFINED MUTATION]; test: Inhibition of BRD3 mutant bromodomain in human U2OS cells assessed as accumulation of BRD3 mutant in to foci at 500 nM by live cell imaging; assay type: cell-based; method in brief: as §1
Sequence of Bromodomain-containing protein 3 (Homo sapiens), Q15059 [UNDEFINED MUTATION] (Q15059 whole entry, looked up, change not shown): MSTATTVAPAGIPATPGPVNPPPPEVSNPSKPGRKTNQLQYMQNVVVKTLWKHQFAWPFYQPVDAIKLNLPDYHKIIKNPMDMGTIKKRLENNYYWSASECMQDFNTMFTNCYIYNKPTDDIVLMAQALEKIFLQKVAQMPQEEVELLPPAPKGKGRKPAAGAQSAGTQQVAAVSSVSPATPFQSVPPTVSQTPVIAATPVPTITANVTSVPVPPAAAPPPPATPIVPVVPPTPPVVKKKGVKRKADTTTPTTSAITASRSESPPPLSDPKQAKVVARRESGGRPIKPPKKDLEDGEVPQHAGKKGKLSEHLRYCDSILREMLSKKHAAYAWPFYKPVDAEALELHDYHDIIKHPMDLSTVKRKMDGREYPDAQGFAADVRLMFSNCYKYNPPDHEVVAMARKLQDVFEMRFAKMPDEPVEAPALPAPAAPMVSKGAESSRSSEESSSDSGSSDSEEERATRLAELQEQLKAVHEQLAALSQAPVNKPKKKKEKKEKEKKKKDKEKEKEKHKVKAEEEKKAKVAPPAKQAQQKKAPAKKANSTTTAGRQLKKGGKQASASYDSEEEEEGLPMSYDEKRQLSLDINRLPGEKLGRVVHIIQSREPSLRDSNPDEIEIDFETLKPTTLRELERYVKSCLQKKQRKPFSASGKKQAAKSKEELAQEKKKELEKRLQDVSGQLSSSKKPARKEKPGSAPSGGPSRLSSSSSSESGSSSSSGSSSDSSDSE

[12] = test system: Bromodomain-containing protein 1 (Homo sapiens), O95696 [UNDEFINED MUTATION]; test: Inhibition of BRD1 mutant bromodomain in human U2OS cells expressing BD1 mutant assessed as diffuse nuclear localization of BD1 mutant in asynchronously growing cells at 500 nM by live cell imaging; assay type: cell-based; method in brief: as §1
Sequence of Bromodomain-containing protein 1 (Homo sapiens), O95696 [UNDEFINED MUTATION] (O95696 whole entry, looked up, change not shown): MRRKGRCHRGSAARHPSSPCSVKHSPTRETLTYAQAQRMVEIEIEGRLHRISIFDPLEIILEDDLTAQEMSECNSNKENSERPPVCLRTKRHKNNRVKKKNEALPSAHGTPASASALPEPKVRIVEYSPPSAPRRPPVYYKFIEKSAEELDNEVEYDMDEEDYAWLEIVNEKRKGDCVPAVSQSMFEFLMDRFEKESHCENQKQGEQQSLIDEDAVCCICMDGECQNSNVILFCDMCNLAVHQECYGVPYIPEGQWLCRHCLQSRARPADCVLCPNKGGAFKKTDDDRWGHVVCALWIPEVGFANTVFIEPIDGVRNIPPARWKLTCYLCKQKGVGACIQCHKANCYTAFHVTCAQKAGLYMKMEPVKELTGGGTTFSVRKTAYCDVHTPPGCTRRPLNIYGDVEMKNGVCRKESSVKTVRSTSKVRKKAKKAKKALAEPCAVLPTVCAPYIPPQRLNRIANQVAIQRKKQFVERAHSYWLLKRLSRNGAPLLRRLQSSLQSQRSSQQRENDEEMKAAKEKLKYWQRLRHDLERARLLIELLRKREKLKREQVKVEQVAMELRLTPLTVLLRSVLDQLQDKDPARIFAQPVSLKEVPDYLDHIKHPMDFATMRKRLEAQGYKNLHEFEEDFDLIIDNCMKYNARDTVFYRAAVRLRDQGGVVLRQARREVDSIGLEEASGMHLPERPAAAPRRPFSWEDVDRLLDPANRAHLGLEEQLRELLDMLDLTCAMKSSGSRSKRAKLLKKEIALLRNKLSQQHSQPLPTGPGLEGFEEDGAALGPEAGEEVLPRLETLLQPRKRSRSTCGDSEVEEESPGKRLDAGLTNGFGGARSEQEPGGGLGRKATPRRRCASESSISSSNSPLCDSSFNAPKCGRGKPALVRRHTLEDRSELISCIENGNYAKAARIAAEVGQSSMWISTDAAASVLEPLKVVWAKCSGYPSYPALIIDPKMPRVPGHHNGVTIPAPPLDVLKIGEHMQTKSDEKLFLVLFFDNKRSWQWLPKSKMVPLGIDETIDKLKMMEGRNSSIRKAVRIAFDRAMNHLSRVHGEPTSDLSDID

[13] = biological target: Bromodomain-containing protein 3 (Homo sapiens) (UniProt Q15059); test: Inhibition of BRD3 in human Flp-In-T-REx-293 cells assessed as increase in nucleolar protein partners (RNAPI, UBTF and TCOF1 ) at 500 nM incubated for 24 hrs by BioID assay; assay type: cell-based
Method in brief: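 Stable Flp-In T-REx HEK293 lines carrying BirA*-FLAG-tagged baits were grown in hygromycin to 80% confluence. Expression was induced with 1 μg/mL tetracycline and cells were given 50 μM biotin for 24 h. Lysis was in RIPA, with streptavidin capture for 3 h at 4°C and on-bead trypsin digestion, then LC-MS/MS. BirA*-FLAG-GFP or -NLS cells served as controls. Two biological replicates were run.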

[14] = biological target: Bromodomain-containing protein 3 (Homo sapiens) (UniProt Q15059); test: Inhibition of BRD3 in human U2OS cells assessed as induction of assembly of GFP-tagged BRD3 constructs in to dense foci at 500 nM measured within 20 seconds by live cell imaging; assay type: cell-based; conditions: time 20.0 sec; method in brief: as §1
[15] = test system: Bromodomain-containing protein 3 (Homo sapiens), Q15059 [UNDEFINED MUTATION]; test: Inhibition of BRD3 mutant bromodomain in human U2OS cells assessed as accumulation of BRD3 mutant in nucleolus at 500 nM by live cell imaging; assay type: cell-based; method in brief: as §1
[16] = biological target: T1, Bromodomain and extra-terminal motif (BET) (Homo sapiens); conditions: Flp-In-T-REx-293, dose 500.0 nM, time 10-240 min; remark: listed apart in the source
[17] = biological target: T1, Bromodomain and extra-terminal motif (BET) (Homo sapiens); conditions: Flp-In-T-REx-293, dose 500.0 nM; remark: listed apart in the source
[18] = biological target: T1, Bromodomain and extra-terminal motif (BET) (Homo sapiens); conditions: Flp-In-T-REx-293, dose 500.0 nM, time 10-240 min; remark: listed apart in the source
[19] = biological target: T1, Bromodomain and extra-terminal motif (BET) (Homo sapiens); conditions: Flp-In-T-REx-293, dose 500.0 nM, time 10-240 min; remark: listed apart in the source
[20] = test system: Bromodomain-containing protein 2 (Homo sapiens), P25440 [UNDEFINED MUTATION]; conditions: Flp-In-T-REx-293, dose 500.0 nM, time 24.0 hrs
[21] = biological target: T1, Bromodomain and extra-terminal motif (BET) (Homo sapiens); conditions: Flp-In-T-REx-293, dose 500.0 nM, time 10-240 min; remark: listed apart in the source
[22] = biological target: T1, Bromodomain and extra-terminal motif (BET) (Homo sapiens); conditions: Flp-In-T-REx-293, dose 500.0 nM, time 10-240 min; remark: listed apart in the source
[23] = biological target: Bromodomain-containing protein 3 (Homo sapiens) (UniProt Q15059); test: Inhibition of BRD3 in human U2OS cells assessed as increase in association with partner protein (TCOF1, UBTF, and RNAPI) at 500 nM; assay type: cell-based
[24] = biological target: Bromodomain-containing protein 2 (Homo sapiens) (UniProt P25440); conditions: U2OS, dose 500.0 nM, time 12.0 hrs
[25] = biological target: Bromodomain-containing protein 3 (Homo sapiens) (UniProt Q15059); test: Inhibition of BRD3 in human U2OS cells assessed as induction of assembly of GFP-tagged BRD3 constructs in to dense foci at 500 nM measured 12 hrs after drug washout by live cell imaging; assay type: cell-based; method in brief: as §1
BRD4/BRD9 (Homo sapiens) = BRD4/BRD9 (Homo sapiens) (UniProt O60885+Q9H8M2); conditions: HEK293, dose 5.0 nmol
Sequence of BRD4/BRD9 (Homo sapiens) (Q9H8M2 whole entry, looked up, other chains not shown): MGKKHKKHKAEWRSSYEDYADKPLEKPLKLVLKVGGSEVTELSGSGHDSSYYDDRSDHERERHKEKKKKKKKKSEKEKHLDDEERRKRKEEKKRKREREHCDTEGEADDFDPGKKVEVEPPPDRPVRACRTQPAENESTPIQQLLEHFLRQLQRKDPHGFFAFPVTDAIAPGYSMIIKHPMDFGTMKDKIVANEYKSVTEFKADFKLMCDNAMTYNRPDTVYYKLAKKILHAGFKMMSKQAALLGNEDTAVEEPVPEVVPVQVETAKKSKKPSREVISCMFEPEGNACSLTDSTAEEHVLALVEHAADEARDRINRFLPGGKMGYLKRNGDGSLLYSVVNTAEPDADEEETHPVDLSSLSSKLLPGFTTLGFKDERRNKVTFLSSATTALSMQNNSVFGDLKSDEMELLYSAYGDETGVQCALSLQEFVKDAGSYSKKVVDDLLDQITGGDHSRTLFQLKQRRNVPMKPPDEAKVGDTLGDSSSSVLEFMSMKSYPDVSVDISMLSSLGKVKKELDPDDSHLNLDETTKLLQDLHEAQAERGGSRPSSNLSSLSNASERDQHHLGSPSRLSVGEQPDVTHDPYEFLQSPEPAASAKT

## Cc1sc2c(c1C)C(c1ccc(Cl)cc1)=N[C@@H](CC(=O)OC(C)(C)C)c1nnc(C)n1-2
[1]
  inhibition: Active
[2]
  inhibition: Active
[3]
  inhibition: Active
[4]
  inhibition: inactive
[5]
  inhibition: Active
[6]
  inhibition: Active
U2OS [7]
  inhibition: inactive
[8]
  inhibition: Active
U2OS [9]
  Activity: inactive
[10]
  log2FC: > 2
[11]
  inhibition: Active
[12]
  inhibition: inactive
[13]
  inhibition: Active
[14]
  inhibition: Active
[15]
  inhibition: Active
[16]
  log2FC: 2
[17]
  inhibition: Active
[18]
  log2FC: > 2
[19]
  inhibition: Active
[20]
  inhibition: inactive
[21]
  inhibition: Active
[22]
  inhibition: Active
[23]
  inhibition: Active
[24]
  inhibition: Active
[25]
  inhibition: Active
BRD4/BRD9 (Homo sapiens)
  inhibition: inactive
